# Source: PubChem BioAssay
# An excerpt weighted towards active compounds, which were near 1.3% of everything screened.
# Hep lipid drop – modulators of hepatic lipid droplet formation; inhibition, % at 6.5 µM; AML12 mouse hepatocytes, oleate lipid droplets, BODIPY imaging; 0.4% of 240,000 active; AID 1656;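 active = lipid droplet intensity inhibited by at least 50%, with more than 500 cells counted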
#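 System: AML12 hepatocytes (mouse). Probe or stimulus: oleic acid at 100 µM to induce lipid droplet formation. Times: overnight treatment with compound plus oleate. Detection: Image-based BODIPY and DAPI two-channel analysis. Evaluation: percent inhibition of filter-corrected integrated lipid droplet intensity per well.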
# procasp7 counter – counter-screen: procaspase-7 (human) activation | recombinant procaspase-7, Ac-DEVD-pNA absorbance 405 nm; D23A/D198A/D206A triple mutant, cannot self-cleave; scale: DMSO 0, 5 µM enzyme 100 | activation, % at 8.5 µM | AID 463210 | P55210 | 0.093% of 330,000 active;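 active = percent activation above the screen-wide mean plus 3 SD, cut at about 25% in these data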
#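 Assay system: Uncleavable procaspase-7 mutant enzyme | Input: 2 µM procaspase-7 mutant as dispensed | Timing: 1 h compound preincubation, 2 h substrate cleavage, 25 °C | Repeats: One well per compound | Control set: DMSO wells as 0%, DMSO with 5 µM added PC-7 as 100% | Technique: Epi-absorbance of released pNA at 405 nm, two timepoints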
# proCasp3 act – activates human procaspase-3; P42574; recombinant procaspase-3 D3A, Ac-DEVD-pNA absorbance 405 nm; activation, % at 8.5 µM; 0.11% of 330,000 active; AID 463141;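 active = activation above the mean of all tested compounds plus 3 SD, cut at about 21% in these data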;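 also: 0% = DMSO alone and 100% = DMSO wells spiked with extra 5 µM PC-3 D3A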
#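 material = Procaspase-3 D3A mutant | probe or stimulus = Ac-DEVD-pNA | compound = single dose, 8.5 µM nominal compound, 0.8% DMSO | timing = 1 h preincubation, 2 h reaction | measured by = 405 nm absorbance of p-nitroaniline, reads at 0 and 120 min | benchmarks = DMSO-only low control, 5 µM PC-3 D3A high control | repeats = singlicate, each compound tested once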
# JMJD2C inh – human JMJD2C demethylase inhibition; Q9H3R0; GST-JMJD2C(1-420) H3K9me3 demethylation, DELFIA europium; inhibition, % at 2.35 µM; 0.069% of 330,000 active; AID 2099;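 active = more than half of a compound's replicate wells show inhibition beyond 50%, single wells judged on their own value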;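 also: signal counts dimethyl H3K9 product captured on neutravidin plate; 0% = median of DMSO wells and 100% = 0.3 times that DMSO median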
# Target sequence (Q9H3R0 1-420 limits assumed): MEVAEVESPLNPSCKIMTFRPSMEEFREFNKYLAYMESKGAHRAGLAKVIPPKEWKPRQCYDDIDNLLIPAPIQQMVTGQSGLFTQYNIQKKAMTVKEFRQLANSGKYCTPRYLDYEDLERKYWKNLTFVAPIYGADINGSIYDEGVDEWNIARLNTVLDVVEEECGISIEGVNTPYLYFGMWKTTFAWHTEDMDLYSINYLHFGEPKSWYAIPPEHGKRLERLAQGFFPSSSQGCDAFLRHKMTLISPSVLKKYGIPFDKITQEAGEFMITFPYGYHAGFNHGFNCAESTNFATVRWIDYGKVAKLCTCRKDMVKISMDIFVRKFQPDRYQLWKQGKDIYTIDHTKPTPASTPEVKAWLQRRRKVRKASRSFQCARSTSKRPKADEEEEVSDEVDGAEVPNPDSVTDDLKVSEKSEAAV
# GRK2 aptamer HTS – human GRK2 inhibition via aptamer displacement. inhibition of aptamer binding, % at 10 µM. bead flow cytometry, FAM-aptamer displacement from GRK2. P25098. AID 488847. 0.59% of 330,000 active;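 active = inhibition of aptamer binding above 40%, roughly 3 SD of noise, on plates passing a quality check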;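 also: median bead fluorescence of bound FAM aptamer so fluorescent compounds give negative values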
# VLA-4 inh – inhibition in a human VLA-4 binding assay; P13612; VLA-4 expressing cells, ligand binding flow cytometry; inhibition, % (about 7 µM as worked out from the volumes in the protocol); 0.2% of 330,000 active; AID 2557; in the data active = inhibition above about 50%
# VLA-4 mod pick – human VLA-4 allosteric modulation in cherry picked compounds; shares compounds with VLA-4 inh; U937 cells, HUTS-21 LIBS mAb binding, flow cytometry; LDV ligand present at threefold Kd; inhibition, % at 6.7 µM; 2% of 1,300 active; in the data active = inhibition above about 40%;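 also: 0% = ligand without compound and 100% = no ligand background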
# Starred values were filed as active, the others as inactive; i = inactive; nt = not tested or not shown.
SMILES,Hep lipid drop,procasp7 counter,proCasp3 act,JMJD2C inh,GRK2 aptamer HTS,VLA-4 inh,VLA-4 mod pick
COc1ccc(OC)c(-c2cc(C(=O)N3CCN(c4ncccn4)CC3)c3ccccc3n2)c1,nt,0,3,5,0,95*,-1
CC(C)c1ccccc1-n1c(SCC(=O)N2CCc3ccccc3C2)nc2ccccc2c1=O,-43,8,-5,-4,0,55*,8
Oc1ccc(Br)cc1-c1ccnn1-c1ccccc1,4,-6,-2,14,7,11,nt
Cc1c(NC(=O)c2ccccc2N(C)S(=O)(=O)c2ccccc2)c(=O)n(-c2ccccc2)n1C,5,-6,1,5,0,8,-4
COc1cccc(-c2sc3ccccc3c2-c2ccc(OCCN3CCCC3)cc2)c1,nt,7,-1,-4,0,64*,38
Cc1cc(Nc2ccccc2)nc2cc(O)ccc12,12,0,-1,2,0,56*,-11
CCOC(=O)CSc1ccc2nnc(-c3cccs3)n2n1,2,0,-4,-15,1,51*,16
CN(C)S(=O)(=O)c1ccc(N2CCCC2)c(C(=O)N2CCN(S(=O)(=O)c3ccccc3F)CC2)c1,nt,1,-10,-4,0,6,nt
O=C(COC(=O)c1ccc(Cl)cc1)NCC1CCCCC1,nt,1,5,-16,0,1,-5
COC(=O)c1cc(NC(=O)/C=C/c2ccccc2)ccc1O,11,11,2,1,0,-1,nt
Cc1nc2nc(SCC(=O)c3cccc([N+](=O)[O-])c3)[nH]c2cc1Br,6,0,-12,-8,2,44,-9
COc1ccccc1N(C(=O)c1ccco1)C(C(=O)NC1CCCC1)c1ccncc1 (stereo unspecified),-10,2,-7,1,0,3,nt
COc1ccc(-n2c(=O)[nH]cc(C(=O)Nc3ccccc3)c2=O)cc1,23,9,7,3,3,55*,1
CS(=O)c1nc(-c2ccc(Br)cc2)cc(-c2ccccc2)c1C#N (stereo unspecified),12,1,-13,-1,6,59*,41*
COc1cc(CCCN2C(=O)C(=O)NC[C@@H]2Cc2ccc(O)cc2)cc(OC)c1OC,-3,2,2,3,0,2,nt
CC(N=C1NS(=O)(=O)c2ccccc21)C(=O)NCc1ccc(F)cc1 (stereo unspecified),nt,-1,4,1,0,2,nt
CC(C)C(NS(=O)(=O)c1ccc2c(c1)C(C)(C)C(=O)N2C)C(=O)NCc1ccccc1Cl (stereo unspecified),-6,2,6,-5,1,74*,-15
Cc1cc(C)cc(NCc2ccncc2)c1,-2,-8,7,2,1,-9,nt
O=C(NC(=O)c1ccccc1O)c1ccc2c(c1)CCO2,-3,5,14,30,1,-3,nt
C#C[C@]1(O)CC[C@H]2[C@@H]3CCc4cc(OC5CCCC5)ccc4[C@H]3CC[C@@]21C,-3,3,-1,19,1,53*,18
FC(F)(F)c1nnc(-c2ccccc2)nc1Sc1ccc(Cl)cc1,16,-2,8,-1,0,72*,50*
CC(C)(C)n1nc2c(c1NC(=O)c1ccc(C(F)(F)F)cc1)CS(=O)(=O)C2,-20,-1,2,-6,0,4,nt
Cc1ccc(O)c(N=Nc2ccc(S(=O)(=O)N3CCOCC3)cc2)c1,13,4,0,-1,3,-5,nt
CCN(Cc1ccccc1)S(=O)(=O)c1c(C(=O)N2CCCC2)c(C)n(C)c1C,-7,0,-1,2,0,-1,nt
O=C(c1ccco1)N1CCN(C(=O)c2cc(-c3ccncc3)nc3ccc(Br)cc23)CC1,nt,-3,2,-8,5,-1,2
SMILES,Hep lipid drop,procasp7 counter,proCasp3 act,JMJD2C inh,GRK2 aptamer HTS,VLA-4 inh,VLA-4 mod pick
Cc1ccc(C(=O)NN2CCOCC2)cc1[N+](=O)[O-],-2,4,2,1,0,-6,nt
CC1Sc2ccc(S(=O)(=O)CCC(=O)Nc3ccc(C(C)C)cc3)cc2NC1=O (stereo unspecified),0,-2,2,2,0,15,nt
CC(C)(C)OC(=O)n1cc(C(=O)c2ccccc2O)cn1,-10,1,-5,-1,1,50*,7
Cc1ccc(-c2cc(C(=O)Nc3c(C)n(C)n(-c4ccccc4)c3=O)[nH]n2)c(O)c1,nt,-5,-7,-10,1,10,6
Cc1cc(Br)ccc1S(=O)(=O)NCc1ccccc1,-8,0,-3,-6,0,-5,nt
CC(C)CCn1c(C(C)O)nc2ccccc21 (stereo unspecified),-2,8,6,3,0,87*,0
Cc1nc2ccccc2nc1OCc1ccccc1,7,7,10,19,3,-13,nt
Cc1cc(C)nc(NS(=O)(=O)c2ccc(N)cc2)n1,nt,6,3,8,1,16,0
O=C(CCc1ccccc1)Nc1nc2n(n1)C(c1ccccc1)CC(=O)N2 (stereo unspecified),nt,1,4,5,2,13,nt
CCCCn1c(N)c(N(CC(C)C)C(=O)c2cc(S(=O)(=O)N3CCOCC3)ccc2Cl)c(=O)[nH]c1=O,nt,3,1,-13,4,-10,nt
Cc1ccccc1N1CCN(C(=S)c2ccc(-c3cccc([N+](=O)[O-])c3)o2)CC1,-12,9,-5,0,1,-2,nt
COc1ccc2sc(-c3ccccc3OC)c(-c3ccc(OCCN(C)C)cc3)c2c1,nt,-3,-4,nt,0,nt,-4
CCOC(=O)c1c(C)[nH]c(C(=O)COC(=O)c2ccccn2)c1C,nt,-8,9,4,1,-10,-5
CCOc1ccc(NC(=O)CN(c2ccc(OCC)cc2)S(=O)(=O)c2c(C)[nH]c(=O)[nH]c2=O)cc1,-1,14,8,26,1,-5,10
COc1ccc([C@@]2(O)c3c(ccc(CC=C(C)C)c3O)NC(=O)[C@@H]2OC)cc1,-3,14,2,i,0,0,-10
C[C@H]([C@H](O)c1ccccc1)N(C)C(=O)CN,0,3,4,nt,0,51*,-1
COc1cc(NC(=O)c2cc(S(=O)(=O)N3CCCCC3)ccc2N2CCOCC2)cc(OC)c1OC,nt,nt,nt,nt,nt,nt,0
